Experimental data taken from ChEMBL document CHEMBL4354813, “Design, Synthesis, and Pharmacological Evaluation of Potent Positive Allosteric Modulators of the Glucagon-like Peptide-1 Receptor (GLP-1R)” (J Med Chem, 2020).
The source made the active and inactive calls. No cut-off for these calls is given here.

Tests used:
[1] = Chemical stability in pH 1.1 buffer; type: physicochemical
[2] = AUClast in C57Bl6 mouse at 10 mg/kg, po administered as single dose measured up to 24 hrs ESI-LC/MS-MS analysis; type: ADME, organism-based; design: dose 10 mg/kg, time < 24 hr, route oral; settings: in vivo
In short: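 Single dose of compound: 3 mg/kg i.v. in solution (75% water : 25% of 75% Glycoferol/25% Cremophor) or 10 mg/kg p.o. as wet-milled suspension (0.6% methylcellulose, 0.5% Tween 80 in water); male Wistar rats n=3 per route, female C57Bl6 mice n=24 per route. Plasma sampled 0.25–24 h (p.o.), 0.083–24 h (i.v.); heparinized plasma, acetonitrile precipitation, ESI-LC/MS-MS (LOQ 1 ng/mL rat, 5 ng/mL mouse); noncompartmental analysis, linear trapezoidal.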

[3] = Efflux ratio in human Caco2/TC7 cells at pH 7.4 in presence of 0.5% BSA; type: ADME, cell-based; settings: Caco-2, pH 7.4
In short: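 Efflux in Caco-2/TC7 cells under isocratic conditions, pH 7.4 and 0.5% BSA in both compartments, compound 2 µM, with and without cyclosporine A as efflux inhibitor; LC-MS/MS analysis.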

[4] = Metabolic lability in mouse liver microsomes incubated up to 20 mins by LC-MS/MS analysis
[5] = organism: Rattus norvegicus; assay: Inhibition of glucose-stimulated insulin secretion in dispersed rat pancreatic islets at 10 uM incubated for 2 hrs by ELISA; type: functional
In short: (§1)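 Dispersed islets from male Sprague Dawley rats (collagenase digestion, Histopaque purification, Accutase dispersal, cultured up to 4 days). Pre-incubated 1 h in Krebs-Ringer with 5.6 mM glucose, then 2 h at 37 °C with 15 mM glucose, ±10 nM GLP1(9-36)NH2, ±compound 10 µM, DMSO vehicle; insulin by HTRF ELISA as % of total, n-fold vs control; N≥9.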

[6] = Clearance in mouse hepatocytes assessed per million cells by LC-MS/MS analysis; type: ADME, cell-based, Hepatocyte
In short: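 Intrinsic clearance in primary human hepatocytes ([…] as printed) or mouse hepatocytes, compound 0.5–5 µM; quinidine or ketoconazole added to define CYP2D6/CYP3A4 contribution; LC-MS/MS analysis.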

[7] = Oral bioavailability in Wistar rat at 10 mg/kg administered as single dose treated 2 hrs after dosing with 40 mg/kg, po OATP/MRP2 inhibitor rifampicin and measured up to 24 hrs ESI-LC/MS-MS analysis; type: ADME, organism-based; settings: in vivo
In short: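 Male Wistar rats (n=3 per route) pretreated orally with rifampicin 40 mg/kg (0.6% methylcellulose, 0.5% Tween 80 in water) 2 h before compound, given 3 mg/kg i.v. in Glycoferol/Cremophor-water solution or 10 mg/kg p.o. wet-milled suspension. Plasma sampled up to 24 h; ESI-LC/MS-MS after acetonitrile precipitation (LOQ 1 ng/mL); noncompartmental analysis.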

[8] = molecular target: T1, Cytochrome P450 3A4 (Homo sapiens, UniProt P08684); assay: Inhibition of CYP3A4 (unknown origin) using midazolam substrate; type: ADME
[9] = test system: Mus musculus; assay: Suppression of blood glucose concentration in 0.3 to 4.5 mg/kg, ip GLP1(9-36)NH2-treated normoglycemic C57Bl/6J mouse at 30 mg/kg, po dosed 1 hrs before test by oral glucose-tolerance test; type: functional, organism-based
In short: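 Male C57Bl/6J mice aged 10–11 weeks, n=6, fasted overnight. Rifampicin 60 mg/kg p.o. 2.5 h before the oGTT, compound p.o. 1 h before, GLP1(9-36)NH2 i.p. (0.3, 1, 3, 4.5 mg/kg) 15 min before. Glucose 2 g/kg orally. Tail-vein blood glucose by glucometer at 0, 15, 30, 60 and 90 min.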

[10] = Volume of distribution at steady state in C57Bl6 mouse at 3 mg/kg, iv administered as single dose measured up to 24 hrs ESI-LC/MS-MS analysis; type: ADME, organism-based; settings: in vivo, read-out: Vdss
In short: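 Single dose of 3 mg/kg i.v. in water/Glycoferol/Cremophor solution to female C57Bl6 mice (n=24) or male Wistar rats (n=3). In rats, rifampicin 40 mg/kg p.o. was given 2 h before dosing where indicated. Plasma sampled at 0.083–24 h. ESI-LC/MS-MS after acetonitrile precipitation. Non-compartmental analysis.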

[11] = organism: Rattus norvegicus; assay: Improvement in 10 nM GLP1(9-36)NH2-mediated glucose-stimulated insulin secretion in dispersed rat pancreatic islets at 10 uM incubated for 2 hrs under […] conditions by ELISA; type: functional
[12] = molecular target: T1, Cytochrome P450 3A4; assay: Inhibition of CYP3A4 (unknown origin) using testosterone as substrate; type: ADME
[13] = Metabolic lability in human liver microsomes incubated up to 20 mins by LC-MS/MS analysis
[14] = Volume of distribution at steady state in Wistar rat at 3 mg/kg, iv administered as single dose measured up to 24 hrs ESI-LC/MS-MS analysis; settings: in vivo
[15] = organism: Rattus norvegicus; assay: Inhibition of GLP1(9-36)NH2-mediated glucose-stimulated insulin secretion in dispersed rat pancreatic islets at 10 uM incubated for 2 hrs by ELISA; type: functional; in short: as §1

T1 sequence (P08684 whole entry): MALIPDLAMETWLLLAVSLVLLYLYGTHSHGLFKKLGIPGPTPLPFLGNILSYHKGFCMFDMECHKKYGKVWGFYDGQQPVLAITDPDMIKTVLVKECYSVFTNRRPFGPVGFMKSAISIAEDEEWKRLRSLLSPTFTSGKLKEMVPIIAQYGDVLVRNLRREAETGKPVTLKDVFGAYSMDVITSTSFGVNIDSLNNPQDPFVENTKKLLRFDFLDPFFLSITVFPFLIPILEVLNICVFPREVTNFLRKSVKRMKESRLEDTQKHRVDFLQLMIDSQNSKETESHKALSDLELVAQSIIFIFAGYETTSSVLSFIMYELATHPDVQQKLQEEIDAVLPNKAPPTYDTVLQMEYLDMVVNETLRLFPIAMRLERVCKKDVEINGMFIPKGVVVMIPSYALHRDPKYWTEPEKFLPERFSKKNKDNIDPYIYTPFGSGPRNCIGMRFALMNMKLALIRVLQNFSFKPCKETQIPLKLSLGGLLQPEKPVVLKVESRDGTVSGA

| Stability [1] | AUC(0-t) at 24 h [2] | efflux ratio [3] | metabolized at 20 min [4] | CLH [6] | bioavailability [7] | IC50 [8] | Vd [10] | IC50 [12] | metabolized at 20 min [13] | Vdss [14] | Compound | inhibition [5] | Activity [9] | Activity [11] | inhibition [15] |
| --- | --- | --- | --- | --- | --- | --- | --- | --- | --- | --- | --- | --- | --- | --- | --- |
| 98% | 109 ng·h/mL | 247 | 5% | 0.145 mL/h/10^6 cells | 100% | > 50 µM | 0.934 L/kg | > 50 µM | 20% | 2.29 L/kg | CC(C)(C)OC(=O)n1c2c(c3ccccc31)C[C@H]1C(=O)N3C[C@@H](CC(=O)O)C[C@H]3[C@@H]2N1C(=O)CC1CCC(F)(F)CC1 | inactive | Dose-dependent effect | inactive | – |
| – | – | – | – | – | – | – | – | – | – | – | CC(O)CCN1C[C@H]2c3c(c4ccccc4n3C(=O)OC(C)(C)C)C[C@@H](C1=O)N2C(=O)CC1CCC(F)(F)CC1 (stereo not given in full) | – | – | – | Active |
